Data published in ChEMBL document CHEMBL4308914, “Discovery of potent, low-absorbable sodium-dependent glucose cotransporter 1 (SGLT1) inhibitor SGL5213 for type 2 diabetes treatment” (Bioorg Med Chem, 2019).
Values belong to the compound of their own block, whether it stands above or below them.

Legend:
[1] = biological target: T1, Sodium/glucose cotransporter 1 (Homo sapiens, UniProt P13866); experiment: Inhibition of human SGLT1 expressed in CHOK1 cells assessed as reduction in sodium-dependent glucose uptake after 30 mins in presence of [14C]-methyl-alpha -D-glucopyranoside by microbeta counting method; type: cell-based
T1 sequence (P13866 whole entry): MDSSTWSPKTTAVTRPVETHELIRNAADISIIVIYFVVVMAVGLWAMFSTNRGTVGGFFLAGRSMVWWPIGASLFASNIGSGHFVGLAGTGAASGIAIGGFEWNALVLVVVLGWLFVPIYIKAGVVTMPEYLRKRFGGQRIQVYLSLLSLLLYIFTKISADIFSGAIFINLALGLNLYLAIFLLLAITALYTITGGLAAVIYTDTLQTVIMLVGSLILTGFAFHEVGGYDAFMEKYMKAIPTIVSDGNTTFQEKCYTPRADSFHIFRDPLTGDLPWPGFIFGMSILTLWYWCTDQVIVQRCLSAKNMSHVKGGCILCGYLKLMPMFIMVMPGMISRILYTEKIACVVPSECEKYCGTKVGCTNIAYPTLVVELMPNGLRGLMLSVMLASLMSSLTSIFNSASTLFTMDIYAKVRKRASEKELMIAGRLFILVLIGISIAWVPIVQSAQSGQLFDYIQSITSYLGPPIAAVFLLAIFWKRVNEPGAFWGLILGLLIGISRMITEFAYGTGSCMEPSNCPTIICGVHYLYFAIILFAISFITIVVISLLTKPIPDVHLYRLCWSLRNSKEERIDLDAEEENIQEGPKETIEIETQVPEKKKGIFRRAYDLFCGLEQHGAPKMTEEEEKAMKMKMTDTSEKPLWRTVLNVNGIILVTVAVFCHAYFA
In short: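 CHO-K1 cells stably expressing human SGLT1, preincubated 20 min in Na-free choline buffer (pH 7.4). Uptake buffer (140 mM NaCl, HEPES/Tris pH 7.4) with 0.1 mM methyl-α-D-glucopyranoside plus [14C] tracer and test compound, 30 min at 37 °C. Cells washed, lysed in NaOH, radioactivity counted. Choline-for-Na buffer as background. Six concentrations; IC50 vs untreated control; mean of at least two experiments.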

[2] = biological target: T2, Sodium/glucose cotransporter 2 (Homo sapiens, UniProt P31639); experiment: Inhibition of human SGLT2 expressed in CHOK1 cells assessed as reduction in sodium-dependent glucose uptake after 1 hr in presence of [14C]-methyl-alpha -D-glucopyranoside by microbeta counting method; type: cell-based
T2 sequence (P31639 whole entry): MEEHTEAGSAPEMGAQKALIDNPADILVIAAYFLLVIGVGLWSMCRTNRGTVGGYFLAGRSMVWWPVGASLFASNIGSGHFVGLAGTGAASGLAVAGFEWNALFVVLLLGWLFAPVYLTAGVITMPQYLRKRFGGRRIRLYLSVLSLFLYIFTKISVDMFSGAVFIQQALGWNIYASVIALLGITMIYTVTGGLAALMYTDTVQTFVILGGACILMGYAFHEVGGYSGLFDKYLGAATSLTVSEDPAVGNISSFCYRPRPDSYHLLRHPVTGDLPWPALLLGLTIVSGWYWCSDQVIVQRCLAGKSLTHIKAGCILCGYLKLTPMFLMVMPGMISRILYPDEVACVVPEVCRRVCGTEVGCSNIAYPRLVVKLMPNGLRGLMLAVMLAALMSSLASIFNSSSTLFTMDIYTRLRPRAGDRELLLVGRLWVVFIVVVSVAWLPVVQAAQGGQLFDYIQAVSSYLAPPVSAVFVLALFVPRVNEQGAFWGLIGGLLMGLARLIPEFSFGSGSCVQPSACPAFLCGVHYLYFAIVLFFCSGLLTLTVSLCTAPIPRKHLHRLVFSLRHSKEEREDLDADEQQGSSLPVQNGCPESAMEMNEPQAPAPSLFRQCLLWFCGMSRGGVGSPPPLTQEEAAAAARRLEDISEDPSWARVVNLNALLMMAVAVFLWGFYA
In short: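 Human SGLT2 stably expressed in CHO-K1 cells; 20 min Na-free choline pretreatment, then Na+ uptake buffer pH 7.4 with 1 mM methyl-α-D-glucopyranoside containing [14C] label plus compound, 1 h at 37 °C. Washed, NaOH lysis, scintillation counting; Na-free buffer for background. IC50 from six concentrations relative to uninhibited uptake; mean of at least two experiments.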

[3] = Permeability of the compound at pH 7.4 by PAMPA assay; type: ADME; conditions: read-out: permeability
In short: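 PAMPA at pH 7.4: filter coated with GIT-0 lipid; donor compartment holds compound in universal buffer at 25 μM or 5 μM; permeability reported as ×10⁻⁶ cm/s.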

[4] = Volume of distribution at steady sate in Sprague-Dawley rat at 0.4 mg/kg, iv; type: ADME, organism-based; conditions: in vivo, read-out: Vdss
In short: (§1)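 Fasted male SD rats, single i.v. dose in saline; tail-vein blood sampled over time, plasma analysed by LC-MS/MS. Parameters by non-compartmental analysis; mean of three animals.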

[5] = Oral bioavailability in Sprague-Dawley rat at 30 mg/kg; type: ADME, organism-based; conditions: in vivo
In short: (§2)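 Fasted male SD rats dosed orally in 0.5% CMC Na; tail-vein plasma sampled over time and analysed by LC-MS/MS. Non-compartmental analysis; bioavailability relative to i.v. dosing in saline; mean of three animals.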

[6] = Drug uptake in Sprague-Dawley rat kidney at 0.3 mg/kg, iv administered as single dose after 24 hrs by LCMS analysis; type: ADME, organism-based; conditions: read-out: Drug uptake
In short: (§3)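 Fasted male SD rats given single i.v. dose in saline; animals euthanized at 2, 24 and 72 h, kidneys homogenized in purified water and unchanged drug measured by LC-MS/MS (ng/g tissue). Mean ± SD of three animals; 72 h level also expressed relative to 2 h value.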

[7] = Cmax in Sprague-Dawley rat at 30 mg/kg, po; type: ADME, organism-based; design: dose 30 mg/kg, route oral; conditions: in vivo; in short: as §2
[8] = Drug uptake in Sprague-Dawley rat kidney at 0.3 mg/kg, iv administered as single dose after 2 hrs by LCMS analysis; type: ADME, organism-based; conditions: read-out: Drug uptake; in short: as §3
[9] = Drug uptake in Sprague-Dawley rat kidney at 0.3 mg/kg, iv administered as single dose after 72 hrs by LCMS analysis; type: ADME, organism-based; conditions: read-out: Drug uptake; in short: as §3
[10] = Drug excretion in bile duct cannulated Sprague-Dawley rat urine at 0.3 mg/kg, iv administered as single dose after 24 hrs by LCMS analysis; type: ADME, organism-based; conditions: read-out: Drug excretion
In short: (§4)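 Bile duct-cannulated SD rats given single i.v. dose in saline; urine and bile collected over 24 h. Unchanged drug quantified by LC-MS/MS and expressed as cumulative % of dose; mean ± SD of three animals.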

[11] = Drug excretion in bile duct cannulated Sprague-Dawley rat bile at 0.3 mg/kg, iv administered as single dose after 24 hrs by LCMS analysis; type: ADME, organism-based; conditions: read-out: Drug excretion; in short: as §4
[12] = Total clearance in Sprague-Dawley rat at 0.4 mg/kg, iv; type: ADME, organism-based; conditions: in vivo; in short: as §1
[13] = Drug uptake in Sprague-Dawley rat kidney assessed as unchanged drug level at 0.3 mg/kg, iv administered as single dose after 72 hrs by LCMS analysis relative to control; type: ADME, organism-based; conditions: in vivo; in short: as §3
[14] = Tmax in Sprague-Dawley rat at 30 mg/kg, po; type: ADME, organism-based; conditions: in vivo; in short: as §2
[15] = Half life in Sprague-Dawley rat at 0.4 mg/kg, iv; type: ADME, organism-based; conditions: in vivo; in short: as §1
Rattus norvegicus [16] = experiment: Antidiabetic activity in Sprague-Dawley rat assessed as reduction in blood glucose AUC (0 to 2 hrs) at 1 mg/kg, po dosed just prior to sucrose loading measured up to 120 mins by sucrose tolerance test relative to control; type: functional; design: scale not given: the % may be the effect or the level left
Rattus norvegicus [17] = experiment: Antidiabetic activity in Sprague-Dawley rat assessed as reduction in blood glucose AUC (0 to 2 hrs) at 3 mg/kg, po dosed just prior to sucrose loading measured up to 120 mins by sucrose tolerance test relative to control; type: functional; design: scale not given: the % may be the effect or the level left
Rattus norvegicus [18] = experiment: Antidiabetic activity in Sprague-Dawley rat assessed as reduction in blood glucose AUC (0 to 2 hrs) at 0.3 mg/kg, po dosed just prior to sucrose loading measured up to 120 mins by sucrose tolerance test relative to control; type: functional; design: scale not given: the % may be the effect or the level left
[19] = Gastrointestinal toxicity in Sprague-Dawley rat assessed as induction of diarrhea at 0.3 to 3 mg/kg, po dosed just prior to sucrose loading measured up to 120 mins during sucrose tolerance test relative to control; type: organism-based; conditions: in vivo, 2 h
Rattus norvegicus [20] = experiment: Antidiabetic activity in Sprague-Dawley rat assessed as reduction in blood glucose AUC (0 to 2 hrs) at 0.3 to 3 mg/kg, po dosed just prior to sucrose loading measured up to 120 mins by sucrose tolerance test relative to control; type: functional

IC50 [1]: 111 nM
IC50 [2]: 84 nM
Papp [3]: 7.5 ×10⁻⁶ cm/s
Structure (SMILES): Cc1cc(/C=C/C(C)(C)C(=O)NC(C)(C)CO)ccc1Cc1cc([C@@H]2O[C@H](CO)[C@@H](O)[C@H](O)[C@H]2O)c(C)cc1C

IC50 [1]: 34 nM
IC50 [2]: 17 nM
Structure (SMILES): Cc1cc(C)c([C@@H]2O[C@H](CO)[C@@H](O)[C@H](O)[C@H]2O)cc1Cc1ccc(/C=C/C(C)(C)C(=O)NC(C)(C)CO)cc1F

IC50 [1]: 23 nM
IC50 [2]: 19 nM
Structure (SMILES): CC(C)c1cc(O)c([C@@H]2O[C@H](CO)[C@@H](O)[C@H](O)[C@H]2O)cc1Cc1ccc(/C=C/C(C)(C)C(=O)NC(C)(C)CO)cc1

IC50 [1]: 34 nM
IC50 [2]: 200 nM
Structure (SMILES): COc1cc(C(C)C)c(Cc2ccc(/C=C/C(C)(C)C(=O)NC(C)(C)C(=O)N3CCNCC3)cc2C)cc1[C@@H]1O[C@H](CO)[C@@H](O)[C@H](O)[C@H]1O

IC50 [1]: 12500 nM
IC50 [2]: 2130 nM
Structure (SMILES): Cc1cc(C)c([C@@H]2O[C@H](CO)[C@@H](O)[C@H](O)[C@H]2O)cc1Cc1ccc(/C=C/C(C)(C)C(=O)NC(C)(C)CO)cc1C(C)C

Vd [4]: 0.964 L/kg
bioavailability [5]: 0.09%
concentration at 24 h [6]: 83.8 ng/g
Cmax [7]: 5.34 ng/mL
concentration at 2 h [8]: 1060 ng/g
concentration at 72 h [9]: 12.5 ng/g
dose excreted at 24 h [10]: 5.3%
dose excreted at 24 h [11]: 89.8%
clearance [12]: 62.7 mL/min/kg
Drug uptake [13]: 1.2%
Structure (SMILES): Cc1cc(/C=C/C(C)(C)C(=O)NC(C)(C)C(=O)NCC(C)(C)N)ccc1Cc1cc([C@@H]2O[C@H](CO)[C@@H](O)[C@H](O)[C@H]2O)c(O)cc1C(C)C

IC50 [1]: 55 nM
IC50 [2]: 69 nM
Papp [3]: 0.5 ×10⁻⁶ cm/s
Structure (SMILES): Cc1cc(/C=C/C(C)(C)C(=O)NC(C)(C)CO)ccc1Cc1cc([C@@H]2O[C@H](CO)[C@@H](O)[C@H](O)[C@H]2O)c(O)cc1C(C)C

Tmax [14]: 2.83 h
Vd [4]: 1.64 L/kg
bioavailability [5]: 0.17%
concentration at 24 h [6]: 104 ng/g
Cmax [7]: 1.88 ng/mL
half-life [15]: 2.39 h
concentration at 2 h [8]: 1090 ng/g
concentration at 72 h [9]: 29.2 ng/g
dose excreted at 24 h [10]: 18.1%
dose excreted at 24 h [11]: 65.1%
clearance [12]: 67 mL/min/kg
Drug uptake [13]: 2.7%
Structure (SMILES): COc1cc(C(C)C)c(Cc2ccc(/C=C/C(C)(C)C(=O)NC(C)(C)C(=O)NCCN(C)C)cc2)cc1[C@@H]1O[C@H](CO)[C@@H](O)[C@H](O)[C@H]1O
Activity (Rattus norvegicus [16]): 50.8%
Activity (Rattus norvegicus [17]): 45.7%
Activity (Rattus norvegicus [18]): 27.5%
Activity [19]: Non-Toxic
Emax (Rattus norvegicus [20]): 50.8%
